Experimental data from ChEMBL document CHEMBL1139044, “Design and synthesis of furoxan-based nitric oxide-releasing glucocorticoid derivatives with potent anti-inflammatory activity and improved safety” (2007).
Calls of active or inactive are those of the source. No cut-off for these calls is given here.

How the values were obtained:
[1] = tested on: Rattus norvegicus; assay: Anti-acute-inflammatory activity in rat assessed as carrageenan induced paw edema volume at 46.4 mg/kg after 3 hrs; type: functional
Procedure, shortened: (§1)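 Rats, n = 8 per group, with CMC-Na as the vehicle control. Paw swelling was induced with carrageenan, and edema volume (ml) was recorded hourly from 1 to 6 h. Significance was tested against the CMC-Na group.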

[2] = tested on: Rattus norvegicus; assay: Anti-acute-inflammatory activity in rat assessed as carrageenan induced paw edema volume at 23.2 mg/kg after 2 hrs; type: functional; procedure, shortened: as §1
[3] = tested on: Rattus norvegicus; assay: Anti-acute-inflammatory activity in rat assessed as carrageenan induced paw edema volume at 23.2 mg/kg after 4 hrs; type: functional; procedure, shortened: as §1
[4] = tested on: Osteoblast; assay: Effect on alkaline phosphatase activity per 100 ml in SD mouse osteoblasts at 1 nmol/L after 48 hrs […]; type: functional
[5] = tested on: Rattus norvegicus; assay: Anti-acute-inflammatory activity in rat assessed as carrageenan induced paw edema volume at 46.4 mg/kg after 4 hrs; type: functional; procedure, shortened: as §1
[6] = tested on: Mus musculus; assay: Antiinflammatory activity in mouse assessed as inhibition of xylene induced ear edema; type: functional, organism-based
[7] = tested on: Mus musculus; assay: Antihypertension activity in SD mouse assessed as systolic arterial pressure at 92.9 mg/kg for 3 weeks; type: functional, Artery
Procedure, shortened: (§2)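 Animals were assigned to groups (n = 10) and dosed for 3 weeks, with CMC-Na as the vehicle group. Systolic pressure, diastolic pressure and heart rate were recorded 1 h after the last dose using a multi-channel tail-artery blood pressure system.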

[8] = tested on: Rattus norvegicus; assay: Anti-acute-inflammatory activity in rat assessed as carrageenan induced paw edema volume at 46.4 mg/kg after 2 hrs; type: functional; procedure, shortened: as §1
[9] = tested on: Rattus norvegicus; assay: Anti-acute-inflammatory activity in rat assessed as carrageenan induced paw edema volume at 23.2 mg/kg after 5 hrs; type: functional; procedure, shortened: as §1
[10] = tested on: Mus musculus; assay: Nitric oxide level in SD mouse serum at 92.9 mg/kg for 3 weeks by nitrate reductase assay; type: functional
Procedure, shortened: (§3)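 Animals were dosed for 3 weeks (n = 10) with a CMC-Na vehicle group. After the blood pressure readings, […] was drawn from the femoral artery and serum NO (µmol/L) was determined by nitrate reductase assay.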

[11] = tested on: Rattus norvegicus; assay: Anti-acute-inflammatory activity in rat assessed as carrageenan induced paw edema volume at 46.4 mg/kg after 1 hr; type: functional; procedure, shortened: as §1
[12] = species: Rattus norvegicus; assay: Anti-subacute-inflammatory activity in rat assessed as inhibition cotton pellet induced granuloma formation; type: functional, organism-based
[13] = tested on: Rattus norvegicus; assay: Anti-acute-inflammatory activity in rat assessed as carrageenan induced paw edema volume at 23.2 mg/kg after 6 hrs; type: functional; procedure, shortened: as §1
[14] = tested on: Rattus norvegicus; assay: Anti-acute-inflammatory activity in rat assessed as carrageenan induced paw edema volume at 92.9 mg/kg after 6 hrs; type: functional; procedure, shortened: as §1
[15] = tested on: Rattus norvegicus; assay: Anti-acute-inflammatory activity in rat assessed as carrageenan induced paw edema volume at 92.9 mg/kg after 3 hrs; type: functional; procedure, shortened: as §1
[16] = tested on: Rattus norvegicus; assay: Anti-acute-inflammatory activity in rat assessed as carrageenan induced paw edema volume at 23.2 mg/kg after 3 hrs; type: functional; procedure, shortened: as §1
[17] = tested on: Rattus norvegicus; assay: Anti-acute-inflammatory activity in rat assessed as carrageenan induced paw edema volume at 46.4 mg/kg after 6 hrs; type: functional; procedure, shortened: as §1
[18] = tested on: Mus musculus; assay: Antihypertension activity in SD mouse assessed as diastolic arterial pressure at 31 mg/kg for 3 weeks; type: functional, Artery; procedure, shortened: as §2
[19] = tested on: Mus musculus; assay: Nitric oxide level in SD mouse serum at 31 mg/kg for 3 weeks by nitrate reductase assay; type: functional; procedure, shortened: as §3
[20] = tested on: Osteoblast; assay: Effect on alkaline phosphatase activity per 100 ml in SD mouse osteoblasts at 10 umol/L after 48 hrs […]; type: functional
[21] = tested on: Mus musculus; assay: Antihypertension activity in SD mouse assessed as systolic arterial pressure at 31 mg/kg for 3 weeks; type: functional, Artery; procedure, shortened: as §2
[22] = tested on: Rattus norvegicus; assay: Anti-acute-inflammatory activity in rat assessed as carrageenan induced paw edema volume at 23.2 mg/kg after 1 hr; type: functional; procedure, shortened: as §1
[23] = tested on: Rattus norvegicus; assay: Anti-acute-inflammatory activity in rat assessed as carrageenan induced paw edema volume at 92.9 mg/kg after 5 hrs; type: functional; procedure, shortened: as §1
[24] = tested on: Rattus norvegicus; assay: Anti-acute-inflammatory activity in rat assessed as carrageenan induced paw edema volume at 46.4 mg/kg after 5 hrs; type: functional; procedure, shortened: as §1
[25] = tested on: Osteoblast; assay: Effect on alkaline phosphatase activity per 100 ml in SD mouse osteoblasts at 0.1 pmol/L after 48 hrs […]
[26] = tested on: Mus musculus; assay: Antihypertension activity in SD mouse assessed as heart rate at 92.9 mg/kg for 3 weeks; type: functional; procedure, shortened: as §2
[27] = tested on: Mus musculus; assay: Antihypertension activity in SD mouse assessed as heart rate at 31 mg/kg for 3 weeks; type: functional; procedure, shortened: as §2
[28] = tested on: Rattus norvegicus; assay: Anti-acute-inflammatory activity in rat assessed as carrageenan induced paw edema volume at 92.9 mg/kg after 1 hr; type: functional; procedure, shortened: as §1
[29] = species: Rattus norvegicus; assay: Antiinflammatory activity in rat assessed as inhibition of Freund's adjuvant induced arthritis; type: functional, organism-based
[30] = tested on: Osteoblast; assay: Effect on alkaline phosphatase activity per 100 ml in SD mouse osteoblasts at 1 pmol/L after 48 hrs […]; type: functional
[31] = tested on: Rattus norvegicus; assay: Anti-acute-inflammatory activity in rat assessed as carrageenan induced paw edema volume at 92.9 mg/kg after 2 hrs; type: functional; procedure, shortened: as §1
[32] = tested on: Mus musculus; assay: Antihypertension activity in SD mouse assessed as diastolic arterial pressure at 92.9 mg/kg for 3 weeks; type: functional, Artery; procedure, shortened: as §2
[33] = tested on: Rattus norvegicus; assay: Anti-acute-inflammatory activity in rat assessed as carrageenan induced paw edema volume at 92.9 mg/kg after 4 hrs; type: functional; procedure, shortened: as §1
[34] = tested on: Osteoclast; assay: Increase in survival rate of SD mouse osteoclasts at 10 pmol/L to 100 nmol/L after 48 hrs by TRAP assay; type: functional, cell-based
[35] = tested on: Rattus norvegicus; assay: Anti-acute-inflammatory activity in rat assessed as carrageenan induced paw edema volume at 21.7 mg/kg after 3 hrs; type: functional; procedure, shortened: as §1
[36] = tested on: Rattus norvegicus; assay: Anti-acute-inflammatory activity in rat assessed as carrageenan induced paw edema volume at 21.7 mg/kg after 5 hrs; type: functional; procedure, shortened: as §1
[37] = tested on: Rattus norvegicus; assay: Antihypertension activity in SD rat assessed as heart rate at 43.4 mg/kg for 3 weeks
[38] = tested on: Rattus norvegicus; assay: Antihypertension activity in SD rat assessed as systolic arterial pressure at 43.4 mg/kg for 3 weeks
[39] = tested on: Rattus norvegicus; assay: Antihypertension activity in SD rat assessed as diastolic arterial pressure at 43.4 mg/kg for 3 weeks
[40] = tested on: Rattus norvegicus; assay: Anti-acute-inflammatory activity in rat assessed as carrageenan induced paw edema volume at 21.7 mg/kg after 2 hrs; type: functional; procedure, shortened: as §1
[41] = tested on: Osteoclast; assay: Inhibition of survival rate of SD mouse osteoclasts at 10 umol/L after 48 hrs by TRAP assay; type: functional, cell-based
[42] = tested on: Rattus norvegicus; assay: Anti-acute-inflammatory activity in rat assessed as carrageenan induced paw edema volume at 21.7 mg/kg after 4 hrs; type: functional; procedure, shortened: as §1
[43] = tested on: Rattus norvegicus; assay: Anti-acute-inflammatory activity in rat assessed as carrageenan induced paw edema volume at 21.7 mg/kg after 6 hrs; type: functional; procedure, shortened: as §1
[44] = tested on: Osteoclast; assay: Inhibition of survival rate of SD mouse osteoclasts at 100 nmol/L to 10 umol/L after 48 hrs by TRAP assay; type: functional, cell-based
[45] = tested on: Rattus norvegicus; assay: Anti-acute-inflammatory activity in rat assessed as carrageenan induced paw edema volume at 21.7 mg/kg after 1 hr; type: functional; procedure, shortened: as §1
[46] = tested on: Rattus norvegicus; assay: Nitric oxide level in SD rat serum at 43.4 mg/kg for 3 weeks by nitrate reductase assay

Structure (SMILES): C[C@]12CCC(=O)C=C1CC[C@@H]1[C@@H]2[C@@H](O)C[C@@]2(C)[C@H]1CC[C@]2(O)C(=O)COC(=O)CCC(=O)OCCOCCOc1no[n+]([O-])c1S(=O)(=O)c1ccccc1
- Activity [1]: 0.56 mL
- Activity [2]: 0.39 mL
- Activity [3]: 0.99 mL
- Activity [4]: 2.97 U
- Activity [5]: 0.94 mL
- Activity [6]: Active
- Activity [7]: 137.8 mmHg
- Activity [8]: 0.24 mL
- Activity [9]: 1.12 mL
- Activity [10]: 40.9 µmol/L
- Activity [11]: 0.13 mL
- Activity [12]: Dose-dependent effect
- Activity [13]: 1.07 mL
- Activity [14]: 0.81 mL
- Activity [15]: 0.41 mL
- Activity [16]: 0.74 mL
- Activity [17]: 0.92 mL
- Activity [18]: 97.8 mmHg
- Activity [19]: 31 µmol/L
- Activity [20]: 1.54 U
- Activity [21]: 144.5 mmHg
- Activity [22]: 0.1 mL
- Activity [23]: 0.8 mL
- Activity [24]: 0.95 mL
- Activity [25]: 1.89 U
- Activity [26]: 379.3
- Activity [27]: 360.3
- Activity [28]: 0.12 mL
- Activity [29]: Active
- Activity [30]: 2.24 U
- Activity [31]: 0.22 mL
- Activity [32]: 86.9 mmHg
- Activity [33]: 0.65 mL

Structure (SMILES): C[C@]12CCC(=O)C=C1CC[C@@H]1[C@@H]2[C@@H](O)C[C@@]2(C)[C@H]1CC[C@]2(O)C(=O)CO [HYDROCORTISONE]
- Activity [34]: Active
- Activity [4]: 2.66 U
- Activity [35]: 0.54 mL
- Activity [36]: 0.98 mL
- Activity [37]: 365.2
- Activity [38]: 156.7 mmHg
- Activity [39]: 109.6 mmHg
- Activity [20]: 2.26 U
- Activity [40]: 0.25 mL
- Activity [41]: Active
- Activity [42]: 0.85 mL
- Activity [25]: 2.07 U
- Activity [43]: 1.02 mL
- Activity [44]: Active
- Activity [45]: 0.15 mL
- Activity [30]: 2.69 U
- Activity [46]: 28 µmol/L

Structure (SMILES): CC(CCOc1no[n+]([O-])c1S(=O)(=O)c1ccccc1)OC(=O)CCC(=O)OCC(=O)[C@@]1(O)CC[C@H]2[C@@H]3CCC4=CC(=O)CC[C@]4(C)[C@H]3[C@@H](O)C[C@@]21C (some centres not stated)
- Activity [6]: Active

Structure (SMILES): C[C@]12CCC(=O)C=C1CC[C@@H]1[C@@H]2[C@@H](O)C[C@@]2(C)[C@H]1CC[C@]2(O)C(=O)COC(=O)CCC(=O)OCCCCOc1no[n+]([O-])c1S(=O)(=O)c1ccccc1
- Activity [6]: Active
